# Screening data (PubChem)
# Rows were chosen to be rich in hits. Some 2.3% of all compounds tested hit in one or more screens of this group.
# GalR3 antagonist = human GalR3 antagonism. O60755. HEK293 GalR3-CNG cAMP membrane potential fluorescence; galR3 body fused to GalR1 C-terminus. inhibition, % at 3 µM. hit rate 0.44% among 360,000. AID 651719;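 active means inhibition above the screen-wide average plus 3 SD, cut at about 13% in these data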;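 further: forskolin and galanin both at EC90 stimulate the cells; cAMP rise reported by CNG channel membrane potential dye signal; 0% = forskolin plus galanin with DMSO and 100% = forskolin alone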
# Target sequence (O60755 1-299 limits assumed): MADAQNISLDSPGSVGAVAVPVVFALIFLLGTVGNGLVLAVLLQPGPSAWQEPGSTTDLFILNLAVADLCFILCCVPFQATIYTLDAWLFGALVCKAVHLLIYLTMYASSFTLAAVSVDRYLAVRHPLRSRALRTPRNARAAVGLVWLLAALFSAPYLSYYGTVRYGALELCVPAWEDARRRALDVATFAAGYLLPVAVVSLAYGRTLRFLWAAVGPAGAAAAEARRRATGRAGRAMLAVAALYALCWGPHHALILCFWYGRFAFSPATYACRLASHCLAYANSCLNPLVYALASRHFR
# NR2E3 ag-1 = activates human NR2E3 receptor | CHO-S Gal4-NCOR/VP16-NR2E3 two-hybrid, luciferase | inhibition of corepressor binding, % at 3.98 µM | Q9Y5X4 | hit rate 0.35% among 360,000;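 active means inhibition above the mean of all tested compounds plus 3 SD, cut at about 70% in these data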;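 further: 0% = DMSO with NR2E3 transfected cells and 100% = cells lacking NR2E3 construct; higher means lower luciferase signal from less NR2E3 corepressor binding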
# NR2E3 ag-2 = activates human photoreceptor nuclear receptor NR2E3; Q9Y5X4; GST-NR2E3/biotin-RetCOR TR-FRET, 1536-well; inhibition of corepressor binding, % at 4.78 µM; hit rate 0.12% among 320,000; AID 2300;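 active means percent inhibition above the cutoff of mean plus 3 SD of all tested compounds, set per screening campaign, cut at about 20% in these data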;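 further: 0% = DMSO wells and 100% = biotin wells as full block of FRET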
#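 Material – GST-tagged NR2E3 plus biotinylated RetCOR corepressor · Quantity – NR2E3 fusion 1.35 nM · Times – 5 h incubation at 4 °C · Medium – pH 7.5 Tris-based buffer · Technique – TR-FRET, Eu(K)-anti-GST donor, streptavidin-D2 acceptor, ex 340, em 617/671 nm · Benchmarks – high control biotin, low control 0.6% DMSO · Format – 1536-well plates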
# CHT block = inhibits the human high affinity choline transporter; Q9GZV3; CHT-expressing cells, membrane potential dye, choline response; hits give low values; B-score at 10 µM; hit rate 0.86% among 310,000; AID 488975;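 active means B-score over 3 SD under the library average, and starting fluorescence ratio not unusually high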;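 further: choline stimulus applied at its EC90 after an EC20 pre-addition; B-score computed on integrated fluorescence ratio after choline addition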
# CHT allo act = allosteric activators of human choline transporter CHT; hit rate 0.49% among 310,000; CHT-expressing cells, membrane potential dye, choline EC20; hits give high values; LV-AA mutant CHT in HEK293 cells; Q9GZV3; B-score at 10 µM;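 active means initial fluorescence not abnormally high and integrated response B-score, plate-corrected, over 3 SD above library mean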
# NR2F2 inh = blocks human COUP-TFII nuclear receptor; P24468; HEK293T NGFI-A luciferase reporter, luminescence; inhibition, % at 8.6 µM; hit rate 0.7% among 370,000; AID 686940;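 active means inhibition above a per-plate cutoff, mean inhibition of test wells between control levels plus 3 SD, cut at about 38% in these data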;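 further: cells cotransfected with COUP-TFII expression vector driving the NGFI-A reporter; 0% = median of COUP-TF2 test wells and 100% = reporter-only cells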
# Target sequence (P24468 whole entry, looked up): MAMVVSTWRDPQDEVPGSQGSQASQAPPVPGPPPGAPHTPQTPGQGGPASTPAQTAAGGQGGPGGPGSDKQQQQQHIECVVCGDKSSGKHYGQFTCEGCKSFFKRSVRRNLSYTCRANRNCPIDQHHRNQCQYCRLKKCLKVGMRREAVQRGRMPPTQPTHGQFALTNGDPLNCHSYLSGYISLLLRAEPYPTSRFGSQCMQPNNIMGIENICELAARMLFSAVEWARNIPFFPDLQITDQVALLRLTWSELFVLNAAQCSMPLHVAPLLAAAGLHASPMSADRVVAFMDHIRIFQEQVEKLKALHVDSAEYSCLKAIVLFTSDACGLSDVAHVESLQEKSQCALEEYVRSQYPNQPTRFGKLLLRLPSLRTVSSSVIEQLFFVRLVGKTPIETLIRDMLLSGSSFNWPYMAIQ
# CHT inh conf = human CHT inhibition, confirmatory screen; shares compounds with CHT block; CHT-expressing cells, choline membrane potential dye; LV-to-AA substituted CHT, HEK293 cells; hit rate 70% among 2,400; CHT activity remaining % of control (hits give low values), % at 10 µM;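 active means choline transporter activity left, mean of duplicates at 10 µM, below buffer-only control mean minus 3 SD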;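 further: depolarization triggered by choline at its EC90 following an EC20 pre-addition; 0% = hemicholinium-3 full block and 100% = buffer-only control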
# HEK293 MPD ctr = counter-screen for CHT inhibitors: effect in parental HEK293 cells; shares compounds with CHT block; membrane potential dye, choline response; active = decrease or increase beyond buffer ±3SD; membrane potential ratio readout (active if shifted either direction beyond buffer ±3SD; no single direction) at 10 µM; hit rate 4% among 2,400; AID 493222;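 further: parental cells lack the transporter so any hit is non-specific; ratio is peak minus trough fluorescence over baseline after EC90 choline challenge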
# The depositor's hits bear a star; i = inactive; nt = not tested or not shown.
SMILES,GalR3 antagonist,NR2E3 ag-1,NR2E3 ag-2,CHT block,CHT allo act,NR2F2 inh,CHT inh conf,HEK293 MPD ctr
Cc1cc(NC(=O)CCN2C(=O)/C(=C\c3ccccc3Cl)SC2=S)no1,-3.1,10.2,-0.9,i,i,-15.9,nt,nt
CC(=O)N1c2ccc(S(=O)(=O)NCc3ccccc3Cl)cc2CC1C (stereo not given),-0.7,40.3,1.4,-6.97*,i,8.3,61.0%*,i
COc1ccc2c(c1)CCCN2C(=O)C1CCCN(S(=O)(=O)c2cccc3cccnc23)C1 (stereo not given),nt,nt,nt,nt,nt,6.5,nt,nt
CC(=O)c1cccc(OCC(=O)c2cc(C)n(-c3cc(C)on3)c2C)c1,-5.0,23.4,-0.2,-4.97*,i,8.5,63.0%*,i
COc1cccc(NC(=O)Nc2nc3ncccn3c2-c2ccc(F)c(F)c2)c1,nt,nt,nt,nt,nt,-6.5,nt,nt
C[C@H](O)[C@@H]1CN2CCc3ccc(N4CCOCC4)cc3[C@@H]2C[C@@H]1N(C)C(=O)c1ccco1,nt,nt,nt,nt,nt,-0.9,nt,nt
CCCCC(CC)C(=O)NCc1ccccc1OC (stereo not given),-4.3,-10.3,0.1,-5.63*,i,6.3,i,i
O=C(O/N=C(/c1ccccc1)c1ccncc1)c1ccc(F)cc1,-7.6,-32.5,-0.2,-9.69*,i,3.0,i,i
Cc1cc(N2CCCC2=O)cc(C)c1S(=O)(=O)NCCOc1ccccc1,-6.1,16.0,-0.5,-5.86*,i,11.8,66.9%*,-8.45*
COC(=O)CSc1nnc(-c2cc(-c3ccccc3)n[nH]2)n1N,nt,nt,nt,nt,nt,14.7,nt,nt
CN(C)CCCNC(=S)NCC(c1ccc(Cl)cc1Cl)c1c[nH]c2ccccc12 (stereo not given),-11.0,-25.2,4.8,-5.76*,i,2.4,i,i
COc1ccccc1OCc1ccc(C(=O)N2N=C(C(F)F)CC2(O)C(F)F)o1 (stereo not given),-4.6,0.9,-0.5,-5.17*,i,-3.6,i,i
O=C1CC(c2ccco2)CC(O)=C1C=Nc1ccccc1-c1ccccc1 (stereo not given),-2.4,21.4,-3.1,-5.6*,i,-15.7,i,i
Cc1c(C(C)C)c(=O)n(-c2ccc(S(=O)(=O)N3CCOCC3)cc2)n1C,2.3,10.9,-0.1,i,i,21.9,nt,nt
COc1ccc(CC(=O)N2CCc3cc(OC)c(OC)cc3C2C)c(OC)c1 (stereo not given),nt,-13.8,-0.7,-12.1*,i,nt,i,i
Cc1ccc2[nH]c3c(c2c1)CN(C(=O)CN1CCN(Cc2ccc4c(c2)OCO4)CC1)CC3,-3.8,-14.9,-0.4,-5.63*,i,12.7,38.0%*,i
COc1ccccc1NC(=S)NCCN1CCOCC1,-3.4,-13.0,-0.4,-8.35*,i,12.8,i,i
O=[N+]([O-])c1ccc(COc2ccc(-c3[nH]ncc3-c3ccc(Cl)cc3)c(O)c2)cc1,-2.8,-12.0,-0.9,i,i,-5.2,nt,nt
COC(=O)c1ccc(N2NC(=O)/C(=C/c3cc(OC)c(O)c(OC)c3)C2=O)cc1,-6.5,31.0,-0.4,i,i,14.2,nt,nt
O=C(Nc1ccc(N2CCN(c3ccc(C(F)(F)F)cn3)CC2)nc1)c1cccs1,-2.7,-6.7,-0.6,i,i,8.2,nt,nt
Cc1csc(NC(=O)c2nc3nc(C)cc(C)n3n2)n1,-1.6,-106.3,2.0,i,i,-48.0,nt,nt
CC(=O)/C=C/c1ccc2ccccc2n1,4.2,-28.6,-0.8,-5.33*,i,-20.1,i,i
COC(=O)c1ccccc1NC(=O)CSc1[nH]c(=O)cc(C)c1C#N,-1.8,3.6,5.7,i,i,-7.1,nt,nt
O=C(O)Cn1cnc2sc3c(c2c1=O)CCCC3,-5.1,-15.6,3.9,i,i,7.4,nt,nt
O=S1(=O)c2c(NCc3ccco3)cccc2Oc2ccccc2CN1Cc1cn(Cc2ccc(F)cc2)nn1,nt,nt,nt,nt,nt,-6.0,nt,nt
SMILES,GalR3 antagonist,NR2E3 ag-1,NR2E3 ag-2,CHT block,CHT allo act,NR2F2 inh,CHT inh conf,HEK293 MPD ctr
Cn1nnnc1Sc1ncnc2scc(-c3ccc(C(F)(F)F)cc3)c12,-1.7,16.8,2.7,nt,nt,-50.4,nt,nt
COc1ccc(-c2nc(NC(C)=O)sc2-c2ccc(OC)cc2)cc1,-0.4,-19.2,3.0,i,i,-6.5,nt,nt
COc1ccc(N(C)S(=O)(=O)c2cccc(C(=O)NC3CCCCC3C)c2)cc1 (stereo not given),-3.9,10.3,1.4,-5.51*,i,17.7,59.0%*,i
C#CCN1CC(N2CCN(CCO)CC2)CS1(=O)=O (stereo not given),nt,nt,nt,nt,nt,-21.7,nt,nt
CSc1ccc(C(=O)C2CCCN(C(=O)c3ccsc3)C2)cc1 (stereo not given),-7.8,10.4,0.9,-5.22*,i,9.0,68.8%*,i
CCc1ccc(Nc2n[n+](-c3ccccc3)c(-c3cccc(C)c3)s2)cc1,-4.6,-56.3,-1.6,-14.8*,i,13.7,48.7%*,2.6*
Cc1ccc(N2C(=O)N(CC(=O)Nc3c(C)cc(C)cc3Cl)C(=O)C2C)cc1 (stereo not given),-4.8,-11.6,0.8,-5.04*,i,-16.8,i,i
CN(C)c1ccc(C(=O)c2ccccc2C(=O)O)c(O)c1,-0.1,-22.9,1.3,i,i,-20.8,nt,nt
COC(=O)[C@@H](CC(C)C)CP(=O)(OC)[C@@H](C)NC(=O)OCc1ccccc1 (stereo not given in full),nt,nt,nt,nt,nt,-2.6,nt,nt
Cc1noc(C)c1C(=O)Nc1sc(C)c(-c2ccccc2)c1C#N,-4.1,-2.4,-1.0,-5.16*,i,9.0,70.6%*,i
O=C(NC1CCCCN(Cc2cccc(C(F)(F)F)c2)C1=O)c1ccc(Cl)cc1 (stereo not given),nt,nt,nt,nt,nt,28.7,nt,nt
CCOC(=O)COc1ccc(C(C)c2ccc(NC(=O)OC(C)(C)C)cc2)cc1 (stereo not given),nt,nt,nt,nt,nt,-15.7,nt,nt
O=C(Nc1cccnc1)c1ccc(COc2ccccc2Br)o1,-9.5,-32.2,7.3,-5.74*,i,-0.6,54.9%*,i
COc1ccc(C(=O)N(C)[C@H]2C[C@H]3c4[nH]c5cccc(-c6ccccc6)c5c4CCN3C[C@H]2[C@H](C)O)cc1,nt,nt,nt,nt,nt,-19.9,nt,nt
CN1Cc2nnn(Cc3ccccc3)c2-c2cc(N3CCCC3)ccc2S1(=O)=O,nt,nt,nt,nt,nt,21.2,nt,nt
Cc1cc(C)c(C#N)c(SCS(=O)Cc2ccccc2)n1 (stereo not given),-3.4,-0.1,-0.1,-5.93*,i,-0.2,i,i
